A short description of data set [1]: Inhibition of apamin-sensitive SK channel.
Data set [2] can be described thus: Inhibition of apamin-sensitive SK channel at 10 uM.
Data set [3] concerns the target T1, 5-hydroxytryptamine receptor 1A (Homo sapiens) (UniProt P08908).
T1 sequence (whole entry): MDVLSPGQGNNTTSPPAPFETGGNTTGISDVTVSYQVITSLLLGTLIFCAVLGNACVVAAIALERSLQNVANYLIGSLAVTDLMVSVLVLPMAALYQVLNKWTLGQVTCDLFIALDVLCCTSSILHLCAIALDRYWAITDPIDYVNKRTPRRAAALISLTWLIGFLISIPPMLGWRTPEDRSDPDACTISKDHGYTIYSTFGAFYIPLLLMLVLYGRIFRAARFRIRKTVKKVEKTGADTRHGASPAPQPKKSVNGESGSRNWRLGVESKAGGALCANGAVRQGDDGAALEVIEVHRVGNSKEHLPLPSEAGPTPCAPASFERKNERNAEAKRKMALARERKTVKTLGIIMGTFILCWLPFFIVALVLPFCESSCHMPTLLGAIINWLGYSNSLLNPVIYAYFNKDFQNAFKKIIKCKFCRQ
As to the kind of experiment: Inhibition of 5HT1A receptor at 10 uM.

The nature of data set [4]: Inhibition of sigma 2 receptor at 10 uM.
The target of data set [5] is Histamine H3 receptor (Homo sapiens) (UniProt Q9Y5N1). As to the kind of experiment: Inhibition of histamine H3 receptor at 10 uM.
Chain of Histamine H3 receptor (Homo sapiens) (Q9Y5N1 whole entry): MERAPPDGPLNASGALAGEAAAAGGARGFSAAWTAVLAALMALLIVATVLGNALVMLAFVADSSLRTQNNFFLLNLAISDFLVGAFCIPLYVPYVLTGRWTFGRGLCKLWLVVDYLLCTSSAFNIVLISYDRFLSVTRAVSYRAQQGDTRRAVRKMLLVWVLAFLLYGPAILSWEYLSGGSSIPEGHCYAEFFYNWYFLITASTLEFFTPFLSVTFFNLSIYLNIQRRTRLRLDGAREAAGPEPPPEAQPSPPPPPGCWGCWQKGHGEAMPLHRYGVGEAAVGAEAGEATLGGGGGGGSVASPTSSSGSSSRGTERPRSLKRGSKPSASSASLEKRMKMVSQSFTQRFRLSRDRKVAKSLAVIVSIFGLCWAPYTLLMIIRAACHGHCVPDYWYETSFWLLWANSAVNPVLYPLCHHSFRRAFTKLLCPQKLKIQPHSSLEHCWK
Data set [6] deals with D(2) dopamine receptor (Homo sapiens) (UniProt P14416). As to the kind of experiment: Inhibition of dopamine D2 receptor at 10 uM.
Chain of D(2) dopamine receptor (Homo sapiens) (P14416 whole entry): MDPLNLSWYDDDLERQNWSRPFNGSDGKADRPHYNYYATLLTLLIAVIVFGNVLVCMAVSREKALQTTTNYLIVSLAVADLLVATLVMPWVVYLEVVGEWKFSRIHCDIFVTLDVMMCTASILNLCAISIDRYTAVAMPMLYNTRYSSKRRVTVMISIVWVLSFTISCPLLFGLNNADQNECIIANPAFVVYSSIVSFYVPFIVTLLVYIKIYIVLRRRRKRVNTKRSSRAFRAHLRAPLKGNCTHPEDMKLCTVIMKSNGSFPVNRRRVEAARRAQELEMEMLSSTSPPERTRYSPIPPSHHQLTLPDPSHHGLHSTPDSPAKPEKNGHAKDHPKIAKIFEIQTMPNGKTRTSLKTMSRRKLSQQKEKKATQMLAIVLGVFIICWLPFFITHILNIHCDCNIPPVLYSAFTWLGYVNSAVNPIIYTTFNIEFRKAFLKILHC
Data set [7] in a line: Inhibition of L-type calcium channel at 10 uM.
In data set [8] the target is Small conductance calcium-activated potassium channel protein 1 (Homo sapiens, UniProt Q92952). As to the kind of experiment: Inhibition of SK1 expressed in CHO FlipIn cells by whole cell patch-clamp assay. Format: cell-based. The gist of the method:
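Whole-cell patch clamp on CHO FlipIn cells stably transfected with SK1, grown in Ham's F-12 with 10% calf serum, streptomycin/penicillin and hygromycin-B. Pipette solution (mM): KCl 130, EGTA 10, CaCl2 8.751, MgCl2 1.08, Hepes 10 ([…]), pH 7.2. K+ currents at −50 mV; percent inhibition at increasing concentrations, normalised to full block by 100 µM N-methyl-laudanosine.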
Background: In patch-clamp work, channel activity is measured electrically.

The target in data set [9] is Small conductance calcium-activated potassium channel protein 2 (Homo sapiens, UniProt Q9H2S1). As to the kind of experiment: Inhibition of SK2 expressed in CHO FlipIn cells by whole cell patch-clamp assay. The class given is cell-based.
Chain of Small conductance calcium-activated potassium channel protein 2 (Q9H2S1 whole entry): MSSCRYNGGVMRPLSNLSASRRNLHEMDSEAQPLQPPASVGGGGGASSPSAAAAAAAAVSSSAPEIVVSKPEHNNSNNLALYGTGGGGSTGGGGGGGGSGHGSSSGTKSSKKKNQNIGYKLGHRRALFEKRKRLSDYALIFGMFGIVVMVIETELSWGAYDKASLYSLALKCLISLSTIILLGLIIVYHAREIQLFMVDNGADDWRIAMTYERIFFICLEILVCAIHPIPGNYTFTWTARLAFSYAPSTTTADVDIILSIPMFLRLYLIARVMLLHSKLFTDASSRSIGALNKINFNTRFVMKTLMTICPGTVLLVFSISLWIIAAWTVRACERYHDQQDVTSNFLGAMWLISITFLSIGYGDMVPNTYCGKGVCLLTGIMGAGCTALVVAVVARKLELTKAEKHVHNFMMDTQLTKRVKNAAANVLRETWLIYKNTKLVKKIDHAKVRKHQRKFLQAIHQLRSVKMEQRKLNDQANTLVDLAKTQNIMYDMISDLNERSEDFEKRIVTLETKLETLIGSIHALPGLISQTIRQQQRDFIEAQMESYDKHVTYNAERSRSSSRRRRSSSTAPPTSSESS
For data set [10], the target named is Small conductance calcium-activated potassium channel protein 3 (Homo sapiens, UniProt Q9UGI6). As to the kind of experiment: Inhibition of SK3 expressed in CHO FlipIn cells by whole cell patch-clamp assay. Format: cell-based.
Chain of Small conductance calcium-activated potassium channel protein 3 (Q9UGI6 whole entry): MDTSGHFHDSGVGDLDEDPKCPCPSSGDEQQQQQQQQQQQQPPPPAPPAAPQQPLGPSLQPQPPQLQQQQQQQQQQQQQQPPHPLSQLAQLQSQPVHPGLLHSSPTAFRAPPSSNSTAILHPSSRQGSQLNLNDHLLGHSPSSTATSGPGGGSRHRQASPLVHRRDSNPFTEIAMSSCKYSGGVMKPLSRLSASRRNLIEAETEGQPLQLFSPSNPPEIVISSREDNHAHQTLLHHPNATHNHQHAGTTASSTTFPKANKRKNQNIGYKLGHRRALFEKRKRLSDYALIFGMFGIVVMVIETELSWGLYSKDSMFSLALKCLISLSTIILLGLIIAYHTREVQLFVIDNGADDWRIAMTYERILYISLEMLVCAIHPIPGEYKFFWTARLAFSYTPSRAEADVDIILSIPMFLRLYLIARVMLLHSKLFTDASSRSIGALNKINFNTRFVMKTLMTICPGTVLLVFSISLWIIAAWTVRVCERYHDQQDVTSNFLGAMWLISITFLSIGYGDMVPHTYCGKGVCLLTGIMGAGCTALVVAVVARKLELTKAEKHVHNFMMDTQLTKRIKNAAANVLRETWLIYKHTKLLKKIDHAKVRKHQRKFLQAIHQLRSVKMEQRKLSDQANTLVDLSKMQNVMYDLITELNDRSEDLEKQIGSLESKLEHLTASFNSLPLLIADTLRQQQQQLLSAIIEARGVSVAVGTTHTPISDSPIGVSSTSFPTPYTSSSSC
Data set [11] is described as follows: Dissociation constant, pKa at pH 1.8 to 2.0. The class given is physicochemical. The method, boiled down: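 pKa by potentiometric titration on a Sirius PCA200 analyser; at least three aqueous solutions titrated; sample acidified to pH 1.8–2.0 with 0.5 M aqueous HCl, then titrated with 0.5 M aqueous KOH to pH 12.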
Data set [12] is described as follows: Lipophilicity, log P of the compound. Format: physicochemical. The conditions noted are these: octanol/water. The method, boiled down: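 logP by potentiometric titration on a Sirius PCA200 analyser; at least three titrations at different phase volume ratios, mean logP reported; sample acidified to pH 1.8–2.0 with 0.5 M HCl, titrated with 0.5 M KOH to pH 12.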

Chain of Small conductance calcium-activated potassium channel protein 1 (Q92952 whole entry): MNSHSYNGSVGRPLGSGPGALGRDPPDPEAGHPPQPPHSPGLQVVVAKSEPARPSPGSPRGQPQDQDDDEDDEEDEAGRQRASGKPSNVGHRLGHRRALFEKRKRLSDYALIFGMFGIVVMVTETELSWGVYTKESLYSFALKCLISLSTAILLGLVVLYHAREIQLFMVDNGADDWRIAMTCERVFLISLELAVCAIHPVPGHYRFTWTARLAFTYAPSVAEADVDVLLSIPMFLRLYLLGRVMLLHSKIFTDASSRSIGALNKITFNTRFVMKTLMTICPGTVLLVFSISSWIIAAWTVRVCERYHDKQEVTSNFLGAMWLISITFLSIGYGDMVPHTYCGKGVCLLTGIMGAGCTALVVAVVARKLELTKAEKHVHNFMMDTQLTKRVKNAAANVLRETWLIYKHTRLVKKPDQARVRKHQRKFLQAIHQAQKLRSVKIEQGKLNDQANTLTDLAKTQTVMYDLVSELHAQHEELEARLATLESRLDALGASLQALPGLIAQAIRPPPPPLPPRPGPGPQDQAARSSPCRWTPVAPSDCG

Regarding `Cc1cc(N)c2ccccc2[n+]1CCCCCCCCCC[n+]1c(C)cc(N)c2ccccc21` [DEQUALINIUM CHLORIDE], the affinity in data set [1], expressed as Ki, was 221 nM.

In data set [1], `COc1cc2c(cc1OC)[C@@H](CCC[C@H]1c3cc(OC)c(OC)cc3CCN1C)N(C)CC2` yielded a Ki of 1420 nM.

Consider `COc1cc2c(cc1OC)[C@H](CCC[C@H]1c3cc(OC)c(OC)cc3CCN1C)N(C)CC2`, for which the inhibition in [2] worked out at 61%; in [3], 39%; in data set [4] it was 39%; in data set [5], 37%; in data set [6], 31%; in [7], 36%. This compound returned a Ki in data set [1] of 293 nM. In addition, the IC50 in data set [8] was found to be 3800 nM; in [9] it was 2600 nM; in data set [10] it was 3000 nM. Moreover, in data set [11], the pKa was 8.1. Moreover, the logP in data set [12] stood at 2.9.

In data set [1], `COc1ccc(C[C@H]2c3cc(OC)c(OC)cc3CC[N+]2(C)C)cc1OC` [LAUDANOSINE METHIODIDE] registered a Ki of 1600 nM. This lies in the single-digit micromolar range.

In data set [1], `COc1ccc(CC2c3cc(OC)c(OC)cc3CCN2C)cc1OC` (configuration not stated) [LAUDANOSINE] displayed an inhibitory constant (Ki) of 30000 nM.

In data set [1], `COc1cc2c(cc1OC)[C@@H](CCC[C@@H]1c3cc(OC)c(OC)cc3CCN1C)N(C)CC2` had a Ki of 1880 nM. This Ki lies about 16-fold lower than the previous one.

Usually Ki stands for the dissociation constant of the complex between target and ligand, obtained from inhibition or displacement. Low values mean a stronger hold on the target, high ones a looser hold on the target. For orientation: inhibition means the share of the control response that was lost under treatment. Broadly, the IC50 is the concentration that inhibits the measured activity by half. One may read the pKa as the pH at which an ionisable group is half protonated. Low readings indicate a stronger acid or weaker base, high ones a weaker acid or stronger base. In general, logP refers to the decadic logarithm of the partition coefficient of the neutral form, usually between octanol and water. Read a low logP as lower lipophilicity.

These data come from ChEMBL document CHEMBL1145645, “Bis-tetrahydroisoquinoline derivatives: AG525E1, a new step in the search for non-quaternary non-peptidic small conductance Ca(2+)-activated K(+) channel blockers” (Bioorg Med Chem Lett, 2008).
